Data: ChEMBL document CHEMBL3351942, “Rexinoids isolated from Sophora tonkinensis with a gene expression profile distinct from the synthetic rexinoid bexarotene” (J Nat Prod, 2014)
Activity calls are given as the source filed them. The calls are words filed in the database; no cut-off is given here.

Tests used:
[1] = target: T1, Retinoic acid receptor RXR-gamma (Homo sapiens) (UniProt P48443); assay: Binding affinity to RXRgamma (unknown origin) by receptor-SRC1 cofactor complex formation assay
T1 sequence (whole entry): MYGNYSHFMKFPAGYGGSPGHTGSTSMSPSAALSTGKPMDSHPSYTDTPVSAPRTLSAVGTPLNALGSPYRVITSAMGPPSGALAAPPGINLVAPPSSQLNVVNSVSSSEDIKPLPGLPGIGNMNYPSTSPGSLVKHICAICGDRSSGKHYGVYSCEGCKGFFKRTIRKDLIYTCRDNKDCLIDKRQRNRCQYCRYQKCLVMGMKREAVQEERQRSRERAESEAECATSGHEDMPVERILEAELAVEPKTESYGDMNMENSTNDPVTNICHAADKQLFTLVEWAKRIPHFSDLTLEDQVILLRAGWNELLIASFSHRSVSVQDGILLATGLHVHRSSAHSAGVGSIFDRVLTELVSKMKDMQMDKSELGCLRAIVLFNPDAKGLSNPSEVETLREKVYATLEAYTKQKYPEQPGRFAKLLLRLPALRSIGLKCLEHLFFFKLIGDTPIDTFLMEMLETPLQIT
In short: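 Ligand-dependent binding of RXR isotype to coactivator SRC-1 in an NR cofactor kit, detected with HRP-conjugated anti-RXR antibody at OD450. The full agonist CD3254 defined 100% and vehicle 0%. Efficacy was taken as maximum B/Bmax% and potency as EC50.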

[2] = Activation of LXR in mouse C2C12 cells assessed as induction of FAS mRNA expression at 10 uM after 24 hrs by quantitative RT-PCR analysis; assay type: cell-based
In short: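 C2C12 myoblasts grown in DMEM/10% FBS, differentiated at confluence in 2% horse serum, medium changed every other day for 5 days; myotubes treated 24 h with or without T0901317 (1 μM). Total RNA, DNase-treated, oligo(dT) RT from 0.5 μg, SYBR green qPCR; normalized to β-actin (delta-delta Ct), fold over vehicle; mean ± SD of four determinants, one of two experiments.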

Activity [1]: inactive
Structure (SMILES): CC(C)=CCc1cc([C@@H]2CC(=O)c3ccc(O)c(CC=C(C)C)c3O2)cc2c1OC(C(C)(C)O)C2 (some centres not stated)
Activity [2]: inactive
